In the library only some 4.6% were active in any assay of this set; here they are far more common.
ALR inh: blocks human ALR sulfhydryl oxidase activity; P55789; inhibition, % (test concentration not listed); purified ALR, DTT oxidation, H2O2 HRP-luminol luminescence; hit rate 3.8% among 290,000; AID 485317;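 active means mean replicate inhibition above about 79%, with every replicate also reaching it, limit read from the data; inconclusive means only one of the two criteria met; inactive means mean below limit and not every replicate reaching it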
Target sequence (P55789 whole entry, looked up): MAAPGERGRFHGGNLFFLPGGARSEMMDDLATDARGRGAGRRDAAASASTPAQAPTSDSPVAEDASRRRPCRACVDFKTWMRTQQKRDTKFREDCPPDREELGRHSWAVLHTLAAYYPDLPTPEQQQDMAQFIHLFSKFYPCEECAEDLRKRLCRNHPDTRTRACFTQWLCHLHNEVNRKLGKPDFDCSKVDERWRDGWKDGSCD
HDAC3 inhib: inhibitors of human histone deacetylase 3 | O15379 | recombinant HDAC3, fluorogenic peptide/trypsin coupled, fluorescence | inhibition, % at 8.3 µM | hit rate 0.15% among 320,000; in the data active means inhibition above about 26%, passing the limit was not always enough; inconclusive means no clear call, values can overlap the other calls
FAS-TE inh: FAS thioesterase (human) inhibition; P49327; hit rate 0.67% among 360,000; AID 602261; inhibition, % at 15 µM; recombinant FAS-TE, OMFH fluorogenic substrate, fluorescence endpoint;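 active means compounds whose normalised, plate-corrected inhibition of enzyme fluorescence in the single-dose primary screen is 50% or more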;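 further: 0% = DMSO with enzyme and 100% = substrate without enzyme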
Rtt109 Vps75: C. albicans Rtt109 histone acetyltransferase inhibition. hit rate 0.16% among 330,000. inhibition, % at 34.9 µM. purified Rtt109/Vps75, ThioGlo CoA-SH fluorescence, 4 h;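 active means inhibition of at least 50% in every replicate; inconclusive means best replicate reaches 50% inhibition but some replicates fall short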
UCH37 DUB inh: blocks the human deubiquitinase UCH37 | hit rate 0.33% among 330,000 | inhibition, % (no concentration beside the values) | Q9Y5K5 | purified proteasome/UCH37, Ub-AMC cleavage fluorescence | AID 588478;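 active means mean inhibition over replicate wells above about 20%, limit read from the data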;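 further: 0% = compound-free wells with enzyme and 100% = wells lacking proteasome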
Target sequence (Q9Y5K5 whole entry, looked up): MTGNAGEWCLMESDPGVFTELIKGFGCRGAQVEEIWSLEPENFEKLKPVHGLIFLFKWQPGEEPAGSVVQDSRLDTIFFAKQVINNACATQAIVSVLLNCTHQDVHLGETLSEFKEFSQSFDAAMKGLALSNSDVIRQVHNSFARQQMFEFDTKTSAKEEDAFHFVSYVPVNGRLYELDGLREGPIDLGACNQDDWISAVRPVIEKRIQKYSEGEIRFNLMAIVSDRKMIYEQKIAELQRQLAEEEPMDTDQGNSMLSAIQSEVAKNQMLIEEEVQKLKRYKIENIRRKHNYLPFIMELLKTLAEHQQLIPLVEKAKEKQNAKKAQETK
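Material: Human UCH37 enzyme supplied as purified proteasome complex | Schedule: 30 min compound-proteasome preincubation then 25 min substrate reaction, room temperature | Detection: AMC fluorescence from Ub-AMC cleavage, excitation 355 nm, emission 460 nm | Benchmarks: Wells without proteasome as full block, compound-free enzyme plus substrate as uninhibited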
M18AAP inhibitor: PfM18AAP enzyme inhibition. recombinant PfM18AAP, H-Glu-NHMec fluorogenic cleavage. inhibition, % at 7.35 µM. hit rate 1.2% among 290,000. AID 1822;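 active means inhibition above the campaign mean inhibition over all tested compounds plus 3 SD, cut at about 28% in these data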;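 further: 0% = plate median of test compound wells and 100% = 2 mM ZnCl2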
Numbers without * were called inactive; i = inactive; ? = inconclusive; / = no result given.

SMILES | ALR inh | HDAC3 inhib | FAS-TE inh | Rtt109 Vps75 | UCH37 DUB inh | M18AAP inhibitor
COc1cc(C(C)=NN2CCN(c3ccccc3OC)CC2)ccc1O | / | / | / | / | 5.0 | /
CCc1oc2ccccc2c1C(=O)CCN1CCCCC1 | 97.1* | -2.3 | -6.4 | 14.3 | 1.2 | 5.6
CN(C)c1cccc2c(C=C(C#N)C#N)ccc(N(C)C)c12 | 53.2 | -4.8 | -3.0 | 1.6 | 8.9 | 6.1
O=C(NN=Cc1ccc(OC2CSC2)cc1)c1ccccc1 | / | / | / | / | 2.2 | /
COc1ccc(NC(=O)c2sc3nc(N4CCOCC4)c4c(c3c2N)CC(C)(C)OC4)c(OC)c1 | -1.8 | -4.4 | 1.9 | -8.7 | -201.4 | 31.2*
O=C(NC(=S)NNC(=O)c1ccco1)c1ccc(Br)cc1 | 99.0* | 6.4 | -2.4 | 0.0 | -6.8 | 0.0
COc1ccccc1N/N=C/c1ccc2c(c1)OCO2 | 6.1 | 1.2 | 14.1 | / | / | 30.9*
COc1ccc2c(/C=N/NS(=O)(=O)c3ccc(C)cc3)c[nH]c2c1 | 89.3* | 7.5 | 2.1 | 21.9 | / | -14.5
Cn1cccc1/C=C1\SC(=Nc2ccccc2)NC1=O | 2.2 | 7.1 | -0.5 | 2.6 | 1.8 | -10.4
N#CC(=C1CCCC1)c1nc(-c2ccccc2)cs1 | -11.5 | -0.1 | 18.9 | 4.5 | 0.8 | -2.4
COc1cc(C=NO)c(Br)cc1OCC(=O)Nc1ccccc1C | / | / | / | / | 0.6 | /
CN(C)CC(O)CN(c1ccccc1)c1ccccc1 (centres undefined) | 99.0* | -0.3 | -7.0 | / | 1.9 | 6.6
CN(C)c1ccc(NC(=O)CCn2c(=S)oc3ccccc32)cc1 | 98.3* | -7.3 | 0.0 | -6.3 | 1.8 | 5.6
CCOCC(=O)Nc1nc2ccccc2s1 | 86.5* | 9.2 | -8.8 | 3.8 | -2.4 | 12.8
Nc1nc2ccc(O)cc2s1 | 99.2* | 0.5 | -6.1 | 11.5 | / | -7.3
O=C(NN=Cc1ccc(OC(F)F)cc1)c1cccc(S(=O)(=O)N2CCOCC2)c1 | / | / | / | / | -1.0 | /
Cc1cc(C)c(C(=O)N2CCCC(Nc3ccc(C)c(C)c3)C2)o1 (centres undefined) | 99.3* | 4.4 | -1.7 | -6.0 | 1.4 | 21.0
COc1cccc(NC(=O)CSc2nc3c([nH]c4ccccc43)c(=O)n2C)c1 | -0.2 | -3.2 | -5.9 | -3.1 | / | 0.5
COC1=C/C(=C/c2c(N)n3c(nc2=O)sc2cc(S(C)(=O)=O)ccc23)C=CC1=O | 99.5* | 1.7 | -10.0 | 3.4 | / | 7.1
CC(C)c1ccc(C=NNC(=O)C2CCCC2)cc1 | / | / | / | / | 3.5 | /
COc1cccc(C=NNc2ccc([N+](=O)[O-])cn2)c1O | / | / | / | / | 3.1 | /
O=C1Oc2ccccc2C(=O)/C1=C\N1CCN(c2ccccc2)CC1 | 97.2* | 2.6 | -3.0 | 6.0 | 1.8 | -3.3
CCN(CC)CCN1c2ccccc2Sc2ccc3ccccc3c21 | 97.9* | 10.5 | -6.2 | -0.4 | -1.8 | 1.3
COc1ccc(OCC(=O)NN=Cc2cccc3cccnc23)cc1 | / | / | / | / | 7.2 | /
COc1ccc(S(=O)(=O)N2CCN(c3ccccn3)CC2)cc1OC | 3.7 | -1.6 | -2.8 | 53.1* | 1.1 | 2.9
SMILES | ALR inh | HDAC3 inhib | FAS-TE inh | Rtt109 Vps75 | UCH37 DUB inh | M18AAP inhibitor
Nc1ccc(S(=O)(=O)c2ccc(N)c(N)c2)cc1 | 88.5* | 4.9 | -3.7 | 14.7 | 4.4 | 5.3
Cc1ccc(N2CCN(N=Cc3sccc3C)CC2)cc1 | / | / | / | / | 2.0 | /
CCOC(=O)C(=O)NNc1ccc(C)cc1 | 99.9* | -1.6 | -10.7 | 3.1 | -0.4 | -1.3
Nc1ccccc1SC/C=C/CSc1ccccc1N | 99.0* | 0.3 | 13.8 | 7.3 | -0.7 | 5.9
CC1=CC(=NOS(=O)(=O)c2ccccc2)C=CC1=O | / | / | / | / | 0.0 | /
COc1ccccc1N1CCN(/N=C/c2cc(OC)c(O)c(OC)c2)CC1 | 98.8* | 9.7 | -7.7 | 6.1 | / | 21.5
C/C(=N\NC(=O)CCCNc1cccc(C)c1)c1ccncc1 | 93.1* | -0.8 | -4.6 | -7.5 | / | 8.9
Cc1c(N2C(=O)/C(=C/C3CC=CCC3)SC2=S)c(=O)n(-c2ccccc2)n1C (centres undefined) | 98.5* | 5.0 | -1.1 | / | 4.9 | -16.8
COc1ccc2c(c1)c(CC(=O)Nc1cc(C)ccc1C)c(C)n2C(=O)c1ccc(Cl)cc1 | -2.6 | 6.1 | 21.4 | 1.5 | 3.7 | 6.4
O=C(O)c1ccc(-n2c(-c3ccc(Br)cc3)n[nH]c2=S)cc1 | 92.5* | 2.9 | -8.5 | -10.4 | 4.8 | 7.4
COC(=O)CSc1cc(SCC(=O)OC)c(C#N)c(SCC(=O)OC)c1 | -7.8 | -5.2 | 1.8 | 10.6 | 0.4 | 25.6
FC(F)(F)c1ccc(NN=Cc2cccnc2)nc1 | / | / | / | / | 8.6 | /
O=C(Cc1n[nH]c(=O)[nH]c1=O)NN=Cc1cccc(Cl)c1 | / | / | / | / | 4.1 | /
CCN(CC)c1ccc(/C=N/NC(=O)c2cccc(N3CCCC3=O)c2)cc1 | 96.6* | -2.0 | 1.8 | -8.2 | / | 0.7
O=C(O)c1ccc(NN=Cc2cn(-c3ccccc3)nc2-c2cccs2)cc1 | / | / | / | / | -56.1 | /
COc1cc(/C=C/CN2CCC(CO)(CC3CCCCO3)CC2)ccc1O (centres undefined) | 91.7* | -10.4 | -5.0 | -2.1 | 0.0 | 5.1
O=C(O)c1ccc(N/N=C/C(Br)=C/c2ccccc2)cc1 | 98.3* | 8.0 | 0.7 | 47.0 | / | 1.5
O=C(NN=Cc1ccc[nH]1)c1ccc(COc2cccc3cccnc23)cc1 | / | / | / | / | -3.5 | /
COc1cccc(C(C)=NNc2ncc(Cl)cc2Cl)c1 | / | / | / | / | 4.7 | /
CN(C)CCCNc1cc(C(C)(C)C)nc2c(-c3ccccc3)cnn12 | 99.0* | ? | 4.1 | -0.6 | -35.5 | 6.3
Cc1cccc(N2CCN(C(=O)CNC(=O)Cc3ccccc3)CC2)c1C | / | -1.1 | 2.1 | 7.4 | 2.4 | /
Nc1nc(N)c(N=O)c(OCC2CCCCC2)n1 | 92.5* | 9.5 | 4.5 | -2.1 | 2.4 | 6.5
CC(=O)NC1C(=O)N=C(SCC(=O)Nc2cccc(Cl)c2)NC1=O (centres undefined) | 99.2* | -2.6 | -2.0 | -4.7 | 8.3 | 23.8
Cc1ccccc1NC(C)C(=O)NN=Cc1c[nH]c2ccccc12 (centres undefined) | / | / | / | / | 1.6 | /
NC(Cc1nc2ccccc2s1)=NO | / | / | / | / | 5.6 | /
Cc1cc(NN=Cc2ccc(O)cc2O)nc(N2CCOCC2)n1 | / | / | / | / | 10.0 | /
Cc1ccc(N/C=C(/C#N)c2ccsc2)cc1 | 98.0* | ? | 13.8 | 0.2 | 2.4 | -1.2
